The source made the active and inactive calls. No cut-off for these calls is given here.
Columns and labels:
[1] = target: Histone deacetylase (Homo sapiens) (UniProt Q13547+O15379+Q9UBN7+Q92769+Q9UQL6+Q8WUI4+Q9BY41+Q96DB2+P56524+Q9UKV0+Q969S8); test: Inhibition of HDAC in human MM1.S cells assessed as increase in H3K9Ac at > 1 uM after 48 hrs by Western blot analysis; type: cell-based; settings: dose microM >1, time 48.0 hrs
Summary of the method: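 MM1.S cells exposed 48 h across a concentration range. Global H3K9Ac and H3K9me2 read by Western blot; run in duplicate.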

[2] = target: T1, CYP1A2 (Homo sapiens, UniProt P05177); test: Inhibition of CYP1A2 in human liver microsomes at 10 uM incubated for 10 mins in presence of NADPH by LC-MS/MS analysis relative to control; type: ADME
T1 sequence (P05177 whole entry): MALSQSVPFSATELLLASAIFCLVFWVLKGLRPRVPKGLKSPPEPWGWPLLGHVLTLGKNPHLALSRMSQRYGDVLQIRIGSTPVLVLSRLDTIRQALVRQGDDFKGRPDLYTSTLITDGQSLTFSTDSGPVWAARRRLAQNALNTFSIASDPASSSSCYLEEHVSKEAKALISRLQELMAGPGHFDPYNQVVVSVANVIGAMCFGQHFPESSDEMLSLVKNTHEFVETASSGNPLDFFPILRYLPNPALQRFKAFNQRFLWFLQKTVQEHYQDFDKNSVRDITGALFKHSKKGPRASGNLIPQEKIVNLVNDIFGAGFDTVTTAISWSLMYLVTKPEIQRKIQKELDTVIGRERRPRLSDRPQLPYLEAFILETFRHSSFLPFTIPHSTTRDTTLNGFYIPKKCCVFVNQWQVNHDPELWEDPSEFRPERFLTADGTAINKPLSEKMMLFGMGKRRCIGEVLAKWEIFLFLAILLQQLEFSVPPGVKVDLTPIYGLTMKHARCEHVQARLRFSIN

For `COc1cc2c(NCC3CCN(c4ncc(C(=O)NO)cn4)CC3)cc(-c3ccc(C)o3)nc2cc1OCCCN1CCCC1`, the inhibition [1] was “Active”.
Work on `COc1cc2nc(-c3ccc(C)o3)cc(NCC3CCN(c4ncc(C(=O)NO)cn4)CC3)c2cc1OC` yielded an inhibition at 10 min, 10 µM [2] of 58.8%.
